Results reported in ChEMBL document CHEMBL1141749, “Nitrogen-containing compounds from Salvia miltiorrhiza” (2005).

Columns and labels:
Assay type in all cases: functional
Details in all cases: for CC50: read-out: CD50 (the source's name)
HepG2 = test: Cytotoxicity against human HepG2 cells by MTT assay
In short: (§1)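 MTT colorimetric read-out. The value is reported as CD50.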

OVCAR-3 = test: Cytotoxicity against human OVCAR-3 cells by MTT assay; in short: as §1
HeLa = test: Cytotoxicity against human HeLa cells by MTT assay; in short: as §1

Structure (SMILES) | CC50 (HepG2) | CC50 (OVCAR-3) | CC50 (HeLa) | Activity (HepG2) | Activity (OVCAR-3) | Activity (HeLa)
Cc1nc2c(o1)c1c3c(ccc1c1occ(C)c21)C(C)(C)CCC3 [NEOSALVIANEN] | 59.2 µM | 74.6 µM | 63.9 µM |  |  | 
CC(C)C1=Cc2ccc3c4c([nH]c(c24)C1=O)C(=O)CC3(C)C [SALVIADIONE] | 137 µM | 169 µM | 178 µM |  |  | 
Cc1nc2c3c(c4ccc5c(c4c2o1)CCCC5(C)C)OCC3C (stereo unspecified) | 121 µM | 126 µM | 108 µM |  |  | 
C[C@H]1COC2=C1C(=O)C(=O)c1c2ccc2c1CCCC2(C)C [CRYPTOTANSHINONE] | 29.7 µM | 9.12 µM | 17.2 µM |  |  | 
Cc1nc2c(o1)c1c(C)coc1c1ccc3c(c12)CCCC3(C)C [SALVIANEN] | 30.4 µM | 39.5 µM | 32.3 µM | Dose-dependent effect | Dose-dependent effect | Dose-dependent effect
Cc1coc2c1C(=O)C(=O)c1c-2ccc2c1CCCC2(C)C [TANSHINONE IIA] | 26.5 µM | 9.52 µM | 8.5 µM |  |  | 
